How the values were obtained:
Rattus norvegicus [1] = test: Percent fall in systolic blood pressure at 1.5 / 4 hr after peroral administration of 50 mg/kg in DOCA/saline hypertensive rats at 6 h; Non significant; type: functional, organism-based; parameters: dose 50 mg/kg; conditions: Artery, at 50 mg/kg
Rattus norvegicus [2] = test: The percent fall in systolic blood pressure after peroral administration of 50 mg/kg in DOCA/saline hypertensive rats at 24 hr; conditions: route oral
Rattus norvegicus [3] = test: Starting systolic blood pressure at dose of 50 mg/kg in rat; type: functional, Artery
Procedure, shortened: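 Mean systolic blood pressure before dosing for each group of four DOCA/saline hypertensive rats given 50 mg/kg orally. It indicates how far hypertension was established.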

Rattus norvegicus [4] = test: The percent fall in systolic blood pressure at 1.5 / 4 h after peroral administration of 50 mg/kg in DOCA/saline hypertensive rats at 2 hr; type: functional, Artery; conditions: route oral
Rattus norvegicus [5] = test: Starting systolic blood pressure at dose of 10 mg/kg; type: functional, Artery
Procedure, shortened: (§1)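 DOCA/saline hypertensive rats, four per group, dosed orally at 50, 25 or 10 mg/kg. Mean starting systolic pressure was recorded for each group. Systolic pressure was then read 2, 6 and 24 h after dosing and reported as percentage fall from the starting value.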

Rattus norvegicus [6] = test: The percent fall in systolic blood pressure at 1.5 / 4 hr after peroral administration of 25 mg/kg in DOCA/saline hypertensive rats at 6 hr; type: functional, Artery; conditions: route oral; procedure, shortened: as §1
Rattus norvegicus [7] = test: The percent fall in systolic blood pressure at 1.5 / 4 hr after peroral administration of 25 mg/kg in DOCA/saline hypertensive rats at 2 hr; type: functional, Artery; conditions: route oral; procedure, shortened: as §1
Rattus norvegicus [8] = test: Starting systolic blood pressure at dose of 25 mg/kg; type: functional, Artery; procedure, shortened: as §1
Rattus norvegicus [9] = test: The percent fall in systolic blood pressure at 1.5 / 4 hr after peroral administration of 50 mg/kg in DOCA/saline hypertensive rats at 6 hr; type: functional, Artery; conditions: route oral
Rattus norvegicus [10] = test: The percent fall in systolic blood pressure at 1.5 / 4 hr after peroral administration of 25 mg/kg in DOCA/saline hypertensive rats at 24 hr; type: functional, Artery; conditions: route oral; procedure, shortened: as §1
Rattus norvegicus [11] = test: The percent fall in systolic blood pressure at 1.5 / 4 hr after peroral administration of 50 mg/kg in DOCA/saline hypertensive rats at 24 hr; type: functional, Artery; conditions: route oral; procedure, shortened: as §1
Rattus norvegicus [12] = test: The percent fall in systolic blood pressure at 1.5 / 4 hr after peroral administration of 50 mg/kg in DOCA/saline hypertensive rats at 24 hr; Non significant; type: functional, organism-based; parameters: dose 50 mg/kg; conditions: Artery, at 50 mg/kg
Rattus norvegicus [13] = test: The percent fall in systolic blood pressure at 1.5 / 4 hr after peroral administration of 10 mg/kg in DOCA/saline hypertensive rats at 2 hr; type: functional, Artery; conditions: route oral; procedure, shortened: as §1
Rattus norvegicus [14] = test: The percent fall in systolic blood pressure at 1.5 / 4 hr after peroral administration of 10 mg/kg in DOCA/saline hypertensive rats at 24 hr; Non significant, p>0.05; type: functional, organism-based; parameters: dose 10 mg/kg; conditions: Artery, at 10 mg/kg; procedure, shortened: as §1
Rattus norvegicus [15] = test: The percent fall in systolic blood pressure at 1.5 / 4 hr after peroral administration of 10 mg/kg in DOCA/saline hypertensive rats at 6 hr; type: functional, Artery; conditions: route oral; procedure, shortened: as §1
Rattus norvegicus [16] = test: The percent fall in systolic blood pressure at 1.5 / 4 hr after peroral administration of 25 mg/kg in DOCA/saline hypertensive rats at 24 hr; Non significant, p>0.05; type: functional, organism-based; parameters: dose 25 mg/kg; conditions: Artery, at 25 mg/kg
Rattus norvegicus [17] = test: The percent fall in systolic blood pressure at 1.5 / 4 hr after peroral administration of 40 mg/kg in conscious renal hypertensive rats (RHR).; type: functional, Artery; conditions: route oral
Procedure, shortened: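 Conscious renal hypertensive rats, four per group, dosed orally. Starting systolic pressures were 160–200 mmHg. Percentage fall in systolic pressure was taken at 1.5 and/or 4 h after dosing. Falls under 10% were scored as ±.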

Rattus norvegicus [18] = test: The percent fall in systolic blood pressure at 1.5 / 4 hr after peroral administration of 10 mg/kg in DOCA/saline hypertensive rats at 6 h; Non significant, p>0.05; type: functional, organism-based; parameters: dose 10 mg/kg; conditions: Artery, at 10 mg/kg; procedure, shortened: as §1
Rattus norvegicus [19] = test: The percent fall in systolic blood pressure at 1.5 / 4 hr after peroral administration of 50 mg/kg in DOCA/saline hypertensive rats at 2 hr; Non significant; type: functional, organism-based; parameters: dose 50 mg/kg; conditions: Artery, at 50 mg/kg

## COc1ccccc1OCC(O)CN1CCC(NC(=O)Nc2ccccc2)CC1 (stereo unspecified)
Rattus norvegicus [1]
  Fall: Not significant
Rattus norvegicus [2]
  Fall: -27%
Rattus norvegicus [3]
  SP: 212 mmHg
Rattus norvegicus [4]
  Fall: 27%

## CN(C(=O)Nc1ccccc1)C1CCN(CCc2c[nH]c3ccccc23)CC1
Rattus norvegicus [5]
  SP: 168 mmHg
Rattus norvegicus [6]
  Fall: 38%
Rattus norvegicus [7]
  Fall: 44%
Rattus norvegicus [3]
  SP: 174 mmHg
Rattus norvegicus [8]
  SP: 180 mmHg
Rattus norvegicus [4]; 50 mg/kg
  Fall: 54%
Rattus norvegicus [9]; 50 mg/kg
  Fall: 52%
Rattus norvegicus [10]
  Fall: 20%
Rattus norvegicus [11]
  Fall: 26%

## O=C(Nc1ccc(Cl)cc1)NC1CCN(CCCC(=O)c2ccccc2)CC1
Rattus norvegicus [3]
  SP: 200 mmHg
Rattus norvegicus [12]
  Fall: Not significant
Rattus norvegicus [4]
  Fall: 30%
Rattus norvegicus [9]
  Fall: 25%

## O=C(CCCN1CCC(NC(=S)NC(=O)c2ccccc2)CC1)c1ccccc1
Rattus norvegicus [3]
  SP: 186 mmHg
Rattus norvegicus [12]
  Fall: Not significant
Rattus norvegicus [4]
  Fall: 36%
Rattus norvegicus [9]
  Fall: 32%

## O=C(NC(=O)c1ccccc1)NC1CCN(CCCC(=O)c2ccc(F)cc2)CC1
Rattus norvegicus [3]
  SP: 184 mmHg
Rattus norvegicus [12]
  Fall: Not significant
Rattus norvegicus [4]
  Fall: 43%
Rattus norvegicus [9]
  Fall: 31%

## O=C(NC(=O)C1CCCCC1)NC1CCN(CCc2c[nH]c3ccccc23)CC1
Rattus norvegicus [5]
  SP: 170 mmHg
Rattus norvegicus [13]
  Fall: 30%
Rattus norvegicus [6]
  Fall: 54%
Rattus norvegicus [7]
  Fall: 54%
Rattus norvegicus [14]
  Fall: Non significant, p>0.05
Rattus norvegicus [3]
  SP: 173 mmHg
Rattus norvegicus [15]
  Fall: 27%
Rattus norvegicus [16]
  Fall: Not significant
Rattus norvegicus [8]
  SP: 181 mmHg
Rattus norvegicus [12]
  Fall: Not significant
Rattus norvegicus [4]
  Fall: 48%
Rattus norvegicus [9]
  Fall: 52%

## O=C(Nc1ccc(Cl)c(Cl)c1)NC1CCN(CCCC(=O)c2ccccc2)CC1
Rattus norvegicus [2]
  Fall: 18%
Rattus norvegicus [3]
  SP: 169 mmHg
Rattus norvegicus [4]
  Fall: 35%
Rattus norvegicus [9]
  Fall: 35%

## O=C(Nc1ccccc1C(F)(F)F)NC1CCN(CCCC(=O)c2ccccc2)CC1
Rattus norvegicus [3]
  SP: 208 mmHg
Rattus norvegicus [12]
  Fall: Not significant
Rattus norvegicus [4]
  Fall: 20%
Rattus norvegicus [9]
  Fall: 20%

## O=C(Nc1ccccc1)NC1CCN(CCCC(=O)c2ccccc2)CC1
Rattus norvegicus [3]
  SP: 205 mmHg
Rattus norvegicus [12]
  Fall: Not significant
Rattus norvegicus [17]
  Activity: 39
Rattus norvegicus [4]
  Fall: 31%
Rattus norvegicus [9]
  Fall: 24%

## O=C(NC(=O)c1ccccc1)NC1CCN(CCc2c[nH]c3ccccc23)CC1
Rattus norvegicus [5]
  SP: 178 mmHg
Rattus norvegicus [13]
  Fall: 36%
Rattus norvegicus [6]
  Fall: 48%
Rattus norvegicus [18]
  Fall: Not significant
Rattus norvegicus [7]
  Fall: 51%
Rattus norvegicus [14]
  Fall: Not significant
Rattus norvegicus [3]
  SP: 179 mmHg
Rattus norvegicus [8]
  SP: 171 mmHg
Rattus norvegicus [17]
  Activity: 48
Rattus norvegicus [4]
  Fall: 49%
Rattus norvegicus [9]
  Fall: 49%
Rattus norvegicus [10]
  Fall: 21%
Rattus norvegicus [11]
  Fall: 38%

## CCCCNC(=O)NC1CCN(CCc2c[nH]c3ccccc23)CC1
Rattus norvegicus [19]
  Fall: Not significant
Rattus norvegicus [3]
  SP: 172 mmHg
Rattus norvegicus [12]
  Fall: Not significant
Rattus norvegicus [9]
  Fall: 29%

## O=C(NC(=O)c1cccs1)NC1CCN(CCc2c[nH]c3ccccc23)CC1
Rattus norvegicus [5]
  SP: 169 mmHg
Rattus norvegicus [13]
  Fall: 50%
Rattus norvegicus [6]
  Fall: 46%
Rattus norvegicus [7]
  Fall: 43%
Rattus norvegicus [14]
  Fall: Not significant
Rattus norvegicus [3]
  SP: 193 mmHg
Rattus norvegicus [15]
  Fall: 46%
Rattus norvegicus [16]
  Fall: Not significant
Rattus norvegicus [8]
  SP: 171 mmHg
Rattus norvegicus [4]
  Fall: 47%
Rattus norvegicus [9]
  Fall: 38%
Rattus norvegicus [11]
  Fall: 38%

## O=C(NC(=O)c1ccccc1)NC1CCN(CCCC(=O)c2ccccc2)CC1
Rattus norvegicus [5]
  SP: 173 mmHg
Rattus norvegicus [13]
  Fall: 22%
Rattus norvegicus [6]
  Fall: 26%
Rattus norvegicus [1]
  Fall: Not significant
Rattus norvegicus [18]
  Fall: Not significant
Rattus norvegicus [7]
  Fall: 28%
Rattus norvegicus [14]
  Fall: Not significant
Rattus norvegicus [3]
  SP: 169 mmHg
Rattus norvegicus [16]
  Fall: Not significant
Rattus norvegicus [8]
  SP: 178 mmHg
Rattus norvegicus [12]
  Fall: Not significant
Rattus norvegicus [4]
  Fall: 21%

Reference: ChEMBL document CHEMBL1121617, “Antihypertensive ureidopiperidines” (1980)
